Measurements from ChEMBL document CHEMBL3046033, “Design, synthesis, crystal structure analysis, and insecticidal evaluation of phenylazoneonicotinoids” (2011).

Tests used:
Assay type in all cases: functional
Aphis craccivora [1] = experiment: Insecticidal activity against Aphis craccivora (cowpea aphid) assessed as mortality at 125 mg/L after 24 hr by leaf-dip method
In short: (§1)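 Test solutions were made by dissolving compounds in N,N-dimethylformamide and diluting with water containing Triton X-100 (0.1 mg/L), giving a series of 500.0, 250.0 and 125.0 mg/L plus other concentrations for the cowpea aphid (Aphis craccivora) bioassay.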

Aphis craccivora [2] = experiment: Insecticidal activity against Aphis craccivora (cowpea aphid) assessed as mortality at 250 mg/L after 24 hr by leaf-dip method; in short: as §1
Aphis craccivora [3] = experiment: Insecticidal activity against Aphis craccivora (cowpea aphid) assessed as mortality after 24 hr by leaf-dip method; in short: as §1
Aphis craccivora [4] = experiment: Insecticidal activity against Aphis craccivora (cowpea aphid) assessed as mortality at 500 mg/L after 24 hr by leaf-dip method; in short: as §1

Structure (SMILES) | mortality at 125 µg/mL (Aphis craccivora [1]) [%] | mortality at 250 µg/mL (Aphis craccivora [2]) [%] | LC50 (Aphis craccivora [3]) [µM] | mortality at 500 µg/mL (Aphis craccivora [4]) [%]
COc1cccc(OC)c1/N=N/C(=C1/NCCN1Cc1cnc(Cl)s1)[N+](=O)[O-] | 100 | 100 | 14.6 | 100
O=[N+]([O-])C(/N=N/c1ccccc1[N+](=O)[O-])=C1\NCCN1Cc1ccc(Cl)nc1 | – | – | – | 8.2
O=[N+]([O-])C(/N=N/c1ccccc1F)=C1\NCCN1Cc1ccc(Cl)nc1 | – | – | – | 13
O=[N+]([O-])C(/N=N/c1ccccc1)=C1\NCCN1Cc1ccc(Cl)nc1 | – | – | – | 31.2
CCc1cccc(C)c1/N=N/C(=C1/NCCN1Cc1ccc(Cl)nc1)[N+](=O)[O-] | 100 | 100 | 3.74 | 100
O=[N+]([O-])C(/N=N/c1ccc(F)cc1)=C1\NCCN1Cc1ccc(Cl)nc1 | 100 | 100 | 37.2 | 100
O=[N+]([O-])C(/N=N/c1ccc(F)cc1F)=C1\NCCN1Cc1ccc(Cl)nc1 | – | – | – | 12.2
O=[N+]([O-])C(/N=N/c1c(Cl)cccc1Cl)=C1\NCCN1Cc1cnc(Cl)s1 | – | – | – | 18.2
Cc1cc(C)c(/N=N/C(=C2/NCCN2Cc2cnc(Cl)s2)[N+](=O)[O-])c(C)c1 | 100 | 100 | – | 100
CCc1cccc(CC)c1/N=N/C(=C1/NCCN1Cc1ccc(Cl)nc1)[N+](=O)[O-] | 100 | 100 | 2.8 | 100
O=[N+]([O-])C(/N=N/c1cccc(F)c1F)=C1\NCCN1Cc1ccc(Cl)nc1 | – | – | – | 25.1
Cc1ccccc1/N=N/C(=C1/NCCN1Cc1ccc(Cl)nc1)[N+](=O)[O-] | – | – | – | 52.5
COc1ccc(/N=N/C(=C2/NCCN2Cc2ccc(Cl)nc2)[N+](=O)[O-])cc1 | – | – | – | 47.5
CC(C)c1cccc(C(C)C)c1/N=N/C(=C1/NCCN1Cc1ccc(Cl)nc1)[N+](=O)[O-] | 100 | 100 | 13.8 | 100
Cc1cc(C)c(/N=N/C(=C2/NCCN2Cc2ccc(Cl)nc2)[N+](=O)[O-])c(C)c1 | 100 | 100 | 4.99 | 100
O=[N+]([O-])/N=C1\NCCN1Cc1ccc(Cl)nc1 [IMIDACLOPRID] | 100 | 100 | 35 | 100
Cc1cccc(C)c1/N=N/C(=C1/NCCN1Cc1cnc(Cl)s1)[N+](=O)[O-] | 100 | 100 | 3.5 | 100

Structure (SMILES) | mortality at 125 µg/mL (Aphis craccivora [1]) [%] | mortality at 250 µg/mL (Aphis craccivora [2]) [%] | LC50 (Aphis craccivora [3]) [µM] | mortality at 500 µg/mL (Aphis craccivora [4]) [%]
O=[N+]([O-])C(/N=N/c1c(Cl)cccc1Cl)=C1\NCCN1Cc1ccc(Cl)nc1 | – | – | – | 6.5
Cc1cc(C(F)(C(F)(F)F)C(F)(F)F)cc(C)c1/N=N/C(=C1/NCCN1Cc1ccc(Cl)nc1)[N+](=O)[O-] | – | – | – | 12.2
O=[N+]([O-])C(/N=N/c1ccc([N+](=O)[O-])cc1)=C1\NCCN1Cc1ccc(Cl)nc1 | – | – | – | 4.7
O=[N+]([O-])C(/N=N/c1ccc(Br)cc1)=C1\NCCN1Cc1ccc(Cl)nc1 | – | – | – | 58.3
O=[N+]([O-])C(/N=N/c1ccccc1Cl)=C1\NCCN1Cc1ccc(Cl)nc1 | – | – | – | 7.1
COc1ccc(/N=N/C(=C2/NCCN2Cc2cnc(Cl)s2)[N+](=O)[O-])cc1 | – | – | – | 11.8
COc1ccccc1/N=N/C(=C1/NCCN1Cc1ccc(Cl)nc1)[N+](=O)[O-] | 35.5 | 76 | – | 91
Cc1cccc(C)c1/N=N/C(=C1/NCCN1Cc1ccc(Cl)nc1)[N+](=O)[O-] | 100 | 100 | 4.26 | 100
Cc1cccc(/N=N/C(=C2/NCCN2Cc2cnc(Cl)s2)[N+](=O)[O-])c1C | – | – | – | 61.7
CCc1cccc(CC)c1/N=N/C(=C1/NCCN1Cc1cnc(Cl)s1)[N+](=O)[O-] | 100 | 100 | 11.8 | 100
O=[N+]([O-])C(/N=N/c1ccc([N+](=O)[O-])cc1)=C1\NCCN1Cc1cnc(Cl)s1 | – | – | – | 12.1
O=[N+]([O-])C(/N=N/c1ccccc1I)=C1\NCCN1Cc1ccc(Cl)nc1 | – | – | – | 0
COc1cccc(OC)c1/N=N/C(=C1/NCCN1Cc1ccc(Cl)nc1)[N+](=O)[O-] | 100 | 100 | 9.9 | 100
Cc1cccc(/N=N/C(=C2/NCCN2Cc2ccc(Cl)nc2)[N+](=O)[O-])c1C | – | – | – | 73.3
O=[N+]([O-])C(/N=N/c1ccc(F)c(Cl)c1)=C1\NCCN1Cc1ccc(Cl)nc1 | – | – | – | 8.6
Cc1ccc(/N=N/C(=C2/NCCN2Cc2ccc(Cl)nc2)[N+](=O)[O-])cc1C | – | – | – | 19.7
Cc1ccc(/N=N/C(=C2/NCCN2Cc2ccc(Cl)nc2)[N+](=O)[O-])cc1 | – | – | – | 56.6
